Measured values pooled from the literature.
Compare with care: the assays were run in different laboratories. Converted amounts (≈) assume the structure as drawn.

Compound	organism	test	test system	conditions	quantity	value
N#CC(=Cc1ccc(Cl)cc1)C1=NC(=O)C(=Cc2cn(-c3ccccc3)nc2-c2ccccc2)S1	Acinetobacter baumannii	microbial growth, well diffusion	–	100000 µg/mL	inhibition zone	20 mm
Nc1nc(N)c2ncn([C@H]3O[C@H](CO)[C@@H](F)[C@@H]3F)c2n1	Hepatitis C virus	viral replication, inhibitor	Huh-7	replicon	EC90	> 10000 nM
N#CC(=Cc1cn(-c2ccccc2)nc1-c1ccccc1)C1=NC(=O)CS1	Acinetobacter baumannii	microbial growth, well diffusion	–	100000 µg/mL	inhibition zone	26 mm
CC1(C)OC[C@@]2(C)[C@H]3CC[C@@H]4CN(Cc5ccc(C(F)(F)F)cc5)[C@@H](C5=CCOC5=O)C[C@H]4[C@]3(C)CC[C@H]2O1	unidentified human coronavirus	cytopathic effect	MRC5	25 µM, 72 h	inhibition	88.3%
CCOC(=O)c1c(N)csc1-c1cn(-c2ccccc2)nc1-c1ccccc1	Acinetobacter baumannii	microbial growth, well diffusion	–	100000 µg/mL	inhibition zone	20 mm
CC(=O)OC[C@@]1(C)[C@H]2CC[C@@H]3CN(Cc4ccc(O)cc4)[C@@H](C4=CCOC4=O)C[C@H]3[C@]2(C)CC[C@H]1OC(C)=O	unidentified human coronavirus	cytopathic effect	MRC5	25 µM, 72 h	inhibition	50.4%
CCCCCCC/C=C/C(=O)N1C(=O)/C(=C(/C)O)C(=O)C1CO (centres unmarked)	Proteus mirabilis	microbial growth	ATCC25933	–	MIC	> 200 µg/mL
Nc1nc(Cl)c2ncn([C@@H]3O[C@H](CO)[C@@H](F)[C@@H]3F)c2n1	Hepatitis C virus	viral replication, inhibitor	Huh-7	replicon	EC90	> 10000 nM
COC(=O)N[C@H](C(=O)N1CCC[C@H]1c1ncc(-c2ccc(-c3ccc(-c4cnc([C@@H]5CCCN5C(=O)[C@@H](NC(=O)OC)C(C)C)[nH]4)cc3)cc2)[nH]1)C(C)C	Hepatitis C virus	viral replication, inhibitor	HeLa, GETYPE2A	replicon	EC50	0.0037 nM
CCCN1C[C@H]2CC[C@@H]3[C@](C)(COC(C)=O)[C@H](OC(C)=O)CC[C@@]3(C)[C@@H]2C[C@@H]1C1=CCOC1=O	unidentified human coronavirus	cytopathic effect	MRC5	25 µM, 72 h	inhibition	45.8%
Nc1nc(Cl)c2ncn([C@@H]3O[C@H](COC(=O)c4ccccc4)[C@@H](F)[C@@H]3F)c2n1	Hepatitis C virus	viral replication, inhibitor	Huh-7	replicon	EC90	10000 nM
CN[C@H](CC(C)C)C(=O)N[C@H]1C(=O)N[C@@H](CC(N)=O)C(=O)N[C@H]2C(=O)N[C@H]3C(=O)N[C@H](C(=O)N[C@H](C(=O)O)c4cc(O)cc(O)c4-c4cc3ccc4O)[C@H](O)c3ccc(c(Cl)c3)Oc3cc2cc(c3O[C@@H]2O[C@H](CO)[C@@H](O)[C@H](O)[C@H]2O[C@H]2C[C@](C)(N)[C@H](O)[C@H](C)O2)Oc2ccc(cc2Cl)[C@H]1O	Acinetobacter baumannii	microbial killing, broth dilution	BAA747	–	MBC	> 128 µM
CCOC(=O)N[C@H](C(=O)N1CCC[C@H]1C(=O)Nc1cccc(C#CC#Cc2cccc(NC(=O)[C@@H]3CCCN3C(=O)[C@@H](NC(=O)OCC)[C@@H](C)CC)c2)c1)[C@H](C)CC	Hepatitis C virus	viral replication, inhibitor, luciferase	Huh-5-2, GETYPE1B	72 h, replicon	EC50	392 nM
C[C@@]12COCO[C@@H]1CC[C@]1(C)[C@@H]2CC[C@@H]2CN(Cc3ccc(F)cc3)[C@@H](C3=CCOC3=O)C[C@H]21	unidentified human coronavirus	cytopathic effect	MRC5	25 µM, 72 h	inhibition	32%
Cc1ccc(-c2nn(-c3ccccc3)cc2C=C(C#N)C2=NC(=O)CS2)cc1	Acinetobacter baumannii	microbial growth, well diffusion	–	100000 µg/mL	inhibition zone	20 mm
COC(=O)N[C@H](CC(C)C)C(=O)N1CCC[C@H]1C(=O)Nc1cccc(C#CC#Cc2cccc(NC(=O)[C@@H]3CCCN3C(=O)[C@@H](CC(C)C)NC(=O)OC)c2)c1	Hepatitis C virus	viral replication, inhibitor, luciferase	Huh-5-2, GETYPE1B	72 h, replicon	EC50	0.0686 nM
CCOC(=O)c1c(N)csc1-c1cn(-c2ccccc2)nc1-c1ccc(C)cc1	Acinetobacter baumannii	microbial growth, well diffusion	–	100000 µg/mL	inhibition zone	29 mm
CC1(C)OC[C@@]2(C)[C@H]3CC[C@@H]4CN(Cc5ccc(F)c(Cl)c5)[C@@H](C5=CCOC5=O)C[C@H]4[C@]3(C)CC[C@H]2O1	unidentified human coronavirus	cytopathic effect	MRC5	25 µM, 72 h	inhibition	51.6%
CCCCCCC/C=C/C(=O)N1C(=O)/C(=C(\O)c2ccc(F)cc2)C(=O)C1CC(C)C (centres unmarked)	Proteus mirabilis	microbial growth	ATCC25933	–	MIC	> 200 µg/mL
Cc1cn([C@H]2C[C@H](N=[N+]=[N-])[C@@H](CO)O2)c(=O)[nH]c1=O	Hepatitis C virus	viral replication, inhibitor	Huh-7	replicon	EC90	> 10000 nM
CCCCCCC/C=C/C(=O)N1C(=O)/C(=C(\O)c2ccccc2)C(=O)C1CC(C)C (centres unmarked)	Proteus mirabilis	microbial growth	ATCC25933	–	MIC	> 200 µg/mL
CC(C)(O/N=C(\C(=O)N[C@@H]1C(=O)N2C(C(=O)[O-])=C(C[n+]3ccccc3)CS[C@H]12)c1csc(N)n1)C(=O)O	Acinetobacter baumannii	microbial growth, disc diffusion	–	10 µg/disc, clinical isolate	inhibition zone	6 mm

Compound	organism	test	test system	conditions	quantity	value
CN(C)c1ccc(O)c2c1C[C@H]1C[C@H]3[C@H](N(C)C)C(O)=C(C(N)=O)C(=O)[C@@]3(O)C(O)=C1C2=O	Acinetobacter baumannii	microbial growth, broth dilution	ATCC19606	–	MIC	0.063 µg/mL (≈ 0.138 µM)
Nc1nc(NS(=O)(=O)c2ccccc2)nc(-c2ccc(Cl)cc2)c1-c1nc2ccccc2s1	Enterovirus B	plaque formation	BGM, B4	–	IC50	91 µg/mL
CCCCCCC/C=C/C(=O)N1C(=O)/C(=C(\O)c2ccncc2)C(=O)C1CC(C)C (centres unmarked)	Proteus mirabilis	microbial growth	ATCC25933	–	MIC	> 200 µg/mL
CCOC(=O)N[C@H](CC(C)C)C(=O)N1CCC[C@@H]1C(=O)Nc1cccc(C#CC#Cc2cccc(NC(=O)[C@H]3CCCN3C(=O)[C@@H](CC(C)C)NC(=O)OCC)c2)c1	Hepatitis C virus	viral replication, inhibitor, luciferase	Huh-5-2, GETYPE1B	72 h, replicon	EC50	410 nM
COc1nc(Cl)nc2c1ncn2[C@@H]1O[C@H](CO)[C@@H](F)[C@@H]1F	Hepatitis C virus	viral replication, inhibitor	Huh-7	replicon	EC50	> 10000 nM
CCCCCCC/C=C/C(=O)N1C(=O)/C(=C(\O)C2CCNCC2)C(=O)C1CC(C)C (centres unmarked)	Proteus mirabilis	microbial growth	ATCC25933	–	MIC	200 µg/mL (≈ 478 µM)
Nc1nc(NS(=O)(=O)c2ccccc2)ncc1-c1nc2ccccc2s1	Enterovirus B	plaque formation	BGM, B4	–	IC50	85 µg/mL
CC(=O)OC[C@@]1(C)[C@H]2CC[C@@H]3CN(Cc4cccc5ccccc45)[C@@H](C4=CCOC4=O)C[C@H]3[C@]2(C)CC[C@H]1OC(C)=O	unidentified human coronavirus	cytopathic effect	MRC5	25 µM, 72 h	inhibition	106%
COc1cc(O)c(CC=C(C)C)c(O)c1C(=O)/C=C/c1ccc(O)cc1	Leishmania tarentolae	parasite growth, resazurin	–	48 h, promastigote	IC50	780 nM
CCOC(=O)N[C@@H](C(=O)N1CCC[C@H]1C(=O)Nc1ccc(C#CC#Cc2ccc(NC(=O)[C@@H]3CCCN3C(=O)[C@H](NC(=O)OCC)C(C)C)cc2)cc1)C(C)C	Hepatitis C virus	viral replication, inhibitor, luciferase	Huh-5-2, GETYPE1B	72 h, replicon	EC50	267 nM
Cc1ccc(S(=O)(=O)Nc2nc(N)c(-c3nc4ccccc4s3)c(-c3ccc(F)cc3)n2)cc1	Enterovirus B	plaque formation	BGM, B4	–	IC50	82 µg/mL
O=C(OC[C@H]1O[C@H](n2cnc3c(Cl)nc(Cl)nc32)[C@@H](F)[C@@H]1F)c1ccccc1	Hepatitis C virus	viral replication, inhibitor	Huh-7	replicon	EC90	< 10000 nM
CCOC(=O)c1cc(C#N)c(=O)n(NS(=O)(=O)c2ccc(C)cc2)c1N	Enterovirus B	plaque formation	BGM, B4	–	IC50	90 µg/mL
Cc1ccc(-c2nn(-c3ccccc3)cc2C=c2sc(=CC#N)[nH]c2=O)cc1	Acinetobacter baumannii	microbial growth, well diffusion	–	100000 µg/mL	inhibition zone	14 mm
CC(=O)OC[C@@]1(C)[C@H]2CC[C@@H]3CN(Cc4ccc([N+](=O)[O-])cc4)[C@@H](C4=CCOC4=O)C[C@H]3[C@]2(C)CC[C@H]1OC(C)=O	unidentified human coronavirus	cytopathic effect	MRC5	25 µM, 72 h	inhibition	44.6%
C/C(=C\c1ccc(C#N)cc1)C(=O)Nc1ccc(C(=O)N[C@@H](CC(N)=O)C(=O)Nc2ccc(C(=O)Nc3ccc(C(=O)Nc4ccc(C(=O)O)cc4)c(O)c3OC(C)C)cc2)cc1	Proteus mirabilis	microbial growth	DSM4479	–	MIC	> 64 µg/mL
CC(C)[C@H](NC(=O)OCc1ccccc1)C(=O)N1CCC[C@H]1C(=O)Nc1cccc(C#CC#Cc2cccc(NC(=O)[C@@H]3CCCN3C(=O)[C@@H](NC(=O)OCc3ccccc3)C(C)C)c2)c1	Hepatitis C virus	viral replication, inhibitor, luciferase	Huh-5-2, GETYPE1B	72 h, replicon	EC50	> 10000 nM
OC[C@H]1O[C@@H](n2cnc3c(NCc4ccccc4)nc(Cl)nc32)[C@@H](F)[C@@H]1F	Hepatitis C virus	viral replication, inhibitor	Huh-7	replicon	EC90	9900 nM
CCOC(=O)N[C@H](C(=O)N1CCC[C@H]1C(=O)Nc1cccc(C#CC#Cc2cccc(NC(=O)[C@@H]3CCCN3C(=O)[C@@H](NC(=O)OCC)C(C)C)c2)c1)C(C)C	Hepatitis C virus	viral replication, inhibitor, luciferase	Huh-5-2, GETYPE1B	72 h, replicon	EC50	451 nM
CC(=O)OC[C@@]1(C)[C@H]2CC[C@@H]3CN(Cc4cccs4)[C@@H](C4=CCOC4=O)C[C@H]3[C@]2(C)CC[C@H]1OC(C)=O	unidentified human coronavirus	cytopathic effect	MRC5	25 µM, 72 h	inhibition	31.2%
CCCCCCC/C=C/C(=O)N1CC(=O)/C(=C(\C)O)C1=O	Proteus mirabilis	microbial growth	ATCC25933	–	MIC	> 200 µg/mL
COC(=O)N[C@H](C(=O)N1CCC[C@H]1C(=O)Nc1cccc(C#CC#Cc2cccc(NC(=O)[C@@H]3CCCN3C(=O)[C@@H](NC(=O)OC)C(C)C)c2)c1)C(C)C	Hepatitis C virus	viral replication, inhibitor, luciferase	GETYPE3A	replicon	EC50	9500 nM
